In brackets after ≈: the same amount, converted by molar mass.

Experiment [1] concerns Mycobacterium tuberculosis. Put plainly: Inhibition of multidrug-resistant Mycobacterium tuberculosis PT12 clinical isolate QcrB assessed as reduction in bacterial growth by resazurin reduction microplate assay. An outline of the steps: (§1)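 REMA in Middlebrook 7H9 with 10% ADC and 5% DMSO. Compounds come from 2 mg/mL DMSO stocks as 10-point 2-fold serial dilutions, with a top concentration of 5–40 µg/mL set by solubility. MIC is the lowest concentration preventing resazurin blue-to-pink conversion. Three independent experiments; the modal or highest value is reported, in µM.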

Experiment [2] relates to Mycobacterium tuberculosis. Put plainly: Inhibition of multidrug-resistant Mycobacterium tuberculosis PT20 clinical isolate QcrB assessed as reduction in bacterial growth by resazurin reduction microplate assay. Summed up:
as §1

The subject of experiment [3] is Mycobacterium tuberculosis. The experiment can be described thus: Inhibition of Mycobacterium tuberculosis QcrB T313A mutant assessed as reduction in bacterial growth by resazurin reduction microplate assay. Summed up: as §1
For experiment [4], the system named is Mycobacterium tuberculosis. The experiment can be described thus: Inhibition of multidrug-resistant Mycobacterium tuberculosis PT2 clinical isolate QcrB assessed as reduction in bacterial growth by resazurin reduction microplate assay. Summed up:
as §1
(In general: The colour change of resazurin is a common sign of viable cells or microbes.)

Experiment [5] in a line: Ratio of MIC for inhibition of Mycobacterium tuberculosis QcrB T313A mutant to MIC for inhibition of Mycobacterium tuberculosis H37Rv ATCC 27294 QcrB assessed as reduction in bacterial growth.

For the compound `NNC(=O)c1ccncc1`, the results for the MIC in experiment [1], in experiment [2] and in experiment [3] were 72.9 µM (≈ 10 µg/mL), 146 µM (≈ 20 µg/mL) and 2.3 µM (≈ 0.315 µg/mL), respectively.

Consider `COc1ccc2nc(C)cc(OCc3ccc(C(C)C)cc3)c2c1`, for which the MIC in experiment [4] came out at 0.5 µM (≈ 0.161 µg/mL); in experiment [1], 1 µM (≈ 0.321 µg/mL); in experiment [2], 0.2 µM (≈ 0.0643 µg/mL); in experiment [3] it was 7.8 µM (≈ 2.51 µg/mL). In experiment [5], the Ratio was above 4.

Take `COc1ccc2nc(C)cc(OCc3ccc(Cl)c(Cl)c3)c2c1`: the MIC in experiment [4] amounted to 0.2 µM (≈ 0.0696 µg/mL); in experiment [1], 0.5 µM (≈ 0.174 µg/mL); in experiment [2], 0.2 µM (≈ 0.0696 µg/mL); in experiment [3], 14.4 µM (≈ 5.01 µg/mL). Also, the Ratio in experiment [5] is above 4.

Take `COc1ccc2nc(C)cc(OCC(=O)c3cccc(Cl)c3)c2c1`: the MIC in experiment [4] was determined as 0.5 µM (≈ 0.171 µg/mL); in experiment [1], 0.9 µM (≈ 0.308 µg/mL); in experiment [2], 0.2 µM (≈ 0.0684 µg/mL); in experiment [3] it was 7.3 µM (≈ 2.5 µg/mL). Also, the Ratio in experiment [5] was above 4.

With `CO[C@H]1/C=C/O[C@@]2(C)Oc3c(C)c(O)c4c(O)c(c(/C=N/N5CCN(C)CC5)c(O)c4c3C2=O)NC(=O)/C(C)=C\C=C\[C@H](C)[C@H](O)[C@@H](C)[C@@H](O)[C@@H](C)[C@H](OC(C)=O)[C@@H]1C`, the MIC in experiment [4] was above 48.6 µM; in experiment [1], above 48.6 µM; in experiment [2], 12.2 µM (≈ 10 µg/mL).

For `COc1ccc2nc(C)cc(OCC(=O)c3ccccc3)c2c1`, the MIC in experiment [4] worked out at 2 µM (≈ 0.615 µg/mL); in experiment [1] it was 2 µM (≈ 0.615 µg/mL); in experiment [2], 1 µM (≈ 0.307 µg/mL); in experiment [3], 32.5 µM (≈ 9.99 µg/mL). In addition, in experiment [5], the Ratio was above 4.

Values taken from ChEMBL document CHEMBL4680209, “Design, synthesis, and evaluation of new 2-(quinoline-4-yloxy)acetamide-based antituberculosis agents” (Eur J Med Chem, 2020).
